Results gathered from unrelated publications.
Compare with care: the assays were run in different laboratories.
PDE5A: cGMP-specific 3',5'-cyclic phosphodiesterase (PDE5A, Homo sapiens, UniProt O76074)
CNR1: Cannabinoid receptor 1 (CNR1, Homo sapiens, UniProt P21554)
ADORA2A: Adenosine receptor A2a (ADORA2A, Homo sapiens, UniProt P29274)
PARP1: Poly [ADP-ribose] polymerase 1 (PARP1, Homo sapiens, UniProt P09874)
PIK3C2B: Phosphatidylinositol 4-phosphate 3-kinase C2 domain-containing subunit beta (PIK3C2B, Homo sapiens, UniProt O00750)
SPHK1: Sphingosine kinase 1 (SPHK1, Homo sapiens, UniProt Q9NYA1)
EHMT1: Histone-lysine N-methyltransferase EHMT1 (EHMT1, Homo sapiens, UniProt Q9H9B1)
EDNRA: Endothelin-1 receptor (EDNRA, Homo sapiens, UniProt P25101)

| SMILES | target | effect on | action | method | concentration | setting | inhibition |
| --- | --- | --- | --- | --- | --- | --- | --- |
| COC(=O)[C@H]1Cc2c([nH]c3ccccc23)[C@@H](c2ccc(OC)c(OC)c2)N1C(=O)CCl | PDE5A | enzyme activity | inhibitor | FP | 50 µM | – | 70% |
| Nc1ccc(-c2ccncc2)cc1NC(=O)N1CCCC1 | CNR1 | ligand displacement | – | radioligand | 10 µM | – | 15% |
| COc1ccc(F)cc1C(=O)NCc1ccc(-c2nn([C@@H](C)C(F)(F)F)c(N)c2C(N)=O)cc1 | Mitogen-activated protein kinase kinase kinase 3 (MAP3K3, Homo sapiens, UniProt Q99759) | target engagement in cells | inhibitor | chemoproteomics | 0.1 µM | – | 26.3% |
| COc1ccc(-c2nc3cc(CN4CCCCC4)ccc3o2)cc1OC | ADORA2A | ligand displacement | – | radioligand | 10 µM | cell membranes | 18% |
| COc1cccc2nc(-c3ccc(C(=O)N4CCN(C(=O)C5CC5)CC4)cc3F)[nH]c(=O)c12 | PARP1 | enzyme activity | inhibitor | ELISA | 10 µM | – | 56% |
| COc1ccc([C@H]2c3[nH]c4ccccc4c3C[C@H]3C(=O)N(C(C)(C)C)C(=O)N23)cc1OC | PDE5A | enzyme activity | inhibitor | FP | 50 µM | – | 58% |
| CS(=O)(=O)Nc1cccc(-c2csc(NC(=O)CSc3nc4nccnc4c(=O)n3CCc3ccccc3)n2)c1 | PIK3C2B | enzyme activity | inhibitor | – | 10 µM | – | 19% |
| CCCCC=CCOc1ccc(-c2noc([C@@H]3CCCN3C(=N)N)n2)cc1C(F)(F)F | SPHK1 | enzyme activity | inhibitor | radiometric | 1 µM | – | 18% |
| O=c1oc2c(O)c(O)cc3c(=O)oc4c(O)c(O)cc1c4c23 | EHMT1 | cell-free assay | – | – | 10 µM | – | 6% |
| O=C(CSc1nc2nccnc2c(=O)n1CCc1ccccc1)Nc1ccccc1 | SPHK1 | enzyme activity | inhibitor | – | 10 µM | – | < 20% |
| [H]/N=C(\N)N1CCC[C@H]1c1nc(-c2ccc(OCC=Cc3ccc(C(F)(F)F)cc3)c(C(F)(F)F)c2)no1 | SPHK1 | enzyme activity | inhibitor | radiometric | 1 µM | – | 20% |
| O=C1C=C2CC3(O)COc4c(ccc(O)c4O)C3=C2C=C1O (centres unmarked) | EHMT1 | cell-free assay | – | – | 10 µM | – | 11% |
| COc1ccc(-c2nc3cc(CCCN4CCCCC4)ccc3o2)cc1OC | ADORA2A | ligand displacement | – | radioligand | 10 µM | cell membranes | 10% |
| Cn1cncc1C1=CN(c2ncnc3[nH]cnc23)CCS1 | Interleukin-1 receptor-associated kinase-like 2 (IRAK2, Homo sapiens, UniProt O43187) | enzyme activity | inhibitor | radiometric | 2 µM | – | 85% |
| O=C(c1ccc(Cl)cc1)N(Cc1ccccc1)C1CCCCC1 | EDNRA | cell-free assay | – | – | 10 µM | – | 1.4% |
| CCN1C(=O)[C@H]2Cc3c([nH]c4ccccc34)[C@H](c3cccnc3)N2C1=O | PDE5A | enzyme activity | inhibitor | FP | 50 µM | – | 58% |
| Oc1ccc(CCNc2ccc3oc(-c4ccco4)nc3c2)cc1 | ADORA2A | ligand displacement | – | radioligand | 10 µM | cell membranes | 15% |
| O=C(Nc1ccc(S(=O)(=O)N2CCC(Cl)CC2)cc1)c1ccc([N+](=O)[O-])o1 | CNR1 | ligand displacement | – | radioligand | 10 µM | – | 20% |
| O=C(c1ccc(-c2nc3ccccc3c(=O)[nH]2)c(F)c1)N1CCn2c(nnc2C(F)(F)F)C1 | PARP1 | enzyme activity | inhibitor | ELISA | 1 µM | – | 13% |
| O=C(O)CCCCCCCCCCCC[C@@H]1C=CCC1 | EHMT1 | cell-free assay | – | – | 10 µM | – | -11% |
| CC(C)(C)N1C(=O)[C@@H]2Cc3c([nH]c4ccccc34)[C@@H](c3ccc(Br)s3)N2C1=O | PDE5A | enzyme activity | inhibitor | FP | 10 µM | – | 90% |
| Ic1cccc2cnccc12 | CNR1 | ligand displacement | – | radioligand | 10 µM | – | 3% |
| COc1cc(NC(C)=O)c(Cl)cc1C(=O)Nc1nccs1 | EDNRA | cell-free assay | – | – | 10 µM | – | -1.4% |
| COc1cc(NC(C)CCCN)c2ncccc2c1 (centres unmarked) | EHMT1 | cell-free assay | – | – | 10 µM | – | 7% |

| SMILES | target | effect on | action | method | concentration | setting | inhibition |
| --- | --- | --- | --- | --- | --- | --- | --- |
| [H]/N=C(\N)N1CCC[C@H]1c1nc(-c2ccc(OCC=Cc3cccc(C(F)(F)F)c3)c(C(F)(F)F)c2)no1 | SPHK1 | enzyme activity | inhibitor | radiometric | 1 µM | – | 0% |
| COc1ccc(-c2nc3cc(CCN4CCCCC4)ccc3o2)cc1OC | ADORA2A | ligand displacement | – | radioligand | 10 µM | cell membranes | 10% |
| CCN1C(=O)[C@@H]2Cc3c([nH]c4ccccc34)[C@@H](c3ccc(OC)c(OC)c3)N2C1=O | PDE5A | enzyme activity | inhibitor | FP | 50 µM | – | 75% |
| [H]/N=C(/N)N1CCC[C@H]1c1nc(-c2ccc(OCCC=CCCCC)c(C(F)(F)F)c2)no1 | SPHK1 | enzyme activity | inhibitor | radiometric | 1 µM | – | 4% |
| CN1CC(Oc2cnc(C#N)cc2-c2ccn3nc(NC(=O)C4CC4)cc3c2)C1 | Testis-specific serine/threonine-protein kinase 4 (TSSK4, Homo sapiens, UniProt Q6SA08) | enzyme activity | inhibitor | – | 1 µM | – | -7% |
| CN1CCN(CCCOc2ccc(=O)n(-c3ccc(Cl)c(Cl)c3)n2)CC1 | Sodium channel protein type 9 subunit alpha (SCN9A, Homo sapiens, UniProt Q15858) | ligand displacement | – | – | 1 µM | – | 20.5% |
| O=C(c1ccc(F)cc1)N(Cc1ccccc1)C1CCCCC1 | Kappa-type opioid receptor (OPRK1, Homo sapiens, UniProt P41145) | ligand displacement | – | – | 10 µM | – | 33% |
| CCCNc1nc2ccccc2n1Cc1ccc(Cl)cc1 | Histamine H4 receptor (HRH4, Homo sapiens, UniProt Q9H3N8) | ligand displacement | – | – | 10 µM | – | -8.89% |
| Nc1ccc2c(c1)CCCn1nnnc1-2 | PARP1 | enzyme activity | inhibitor | – | 10 µM | – | 31% |
| O=C(O[C@@H]1Cc2c(O)cc(O)cc2O[C@@H]1c1cc(O)c(O)c(O)c1-c1c([C@H]2Oc3cc(O)cc(O)c3C[C@H]2O)cc(O)c(O)c1O)c1cc(O)c(O)c(O)c1 | EHMT1 | cell-free assay | – | – | 10 µM | – | -3% |
| Oc1cccc(Nc2nc(-c3ccc(F)cc3F)cs2)c1 | CNR1 | cell-free assay | – | – | 10 µM | – | 5.9% |
| COC(=O)[C@@H]1Cc2c([nH]c3ccccc23)[C@H](c2ccc(OC)c(OC)c2)N1 | PDE5A | enzyme activity | inhibitor | FP | 50 µM | – | 8% |
| CN(C)C1CCN(CC#Cc2nn(C3CCCC3)c3nc(NCc4ccccc4)ncc23)C1 (centres unmarked) | Cytoplasmic tyrosine-protein kinase BMX (BMX, Homo sapiens, UniProt P51813) | enzyme activity | inhibitor | FRET | 1 µM | – | 4% |
| [H]/N=C(\N)N1CCC[C@H]1c1nc(-c2ccc(OCC=Cc3ccc(F)cc3)c(C(F)(F)F)c2)no1 | SPHK1 | enzyme activity | inhibitor | radiometric | 1 µM | – | 0% |
| O=C(CSc1nc2nccnc2c(=O)n1CCc1ccccc1)Nc1nccs1 | PIK3C2B | enzyme activity | inhibitor | – | 10 µM | – | 68% |
| CC(C)(C)N1C(=O)[C@@H]2Cc3c([nH]c4ccccc34)[C@@H](c3cccnc3)N2C1=O | PDE5A | enzyme activity | inhibitor | FP | 50 µM | – | 90% |
| COc1cc2c(cc1OC)-c1nnnn1CCC2 | PARP1 | enzyme activity | inhibitor | – | 10 µM | – | 60% |
| Oc1ccc(N2CCN(Cc3ccc4oc(-c5ccco5)nc4c3)CC2)cc1 | ADORA2A | ligand displacement | – | radioligand | 10 µM | cell membranes | 11% |
| COc1ccc(CCc2ccc(-c3noc([C@@H]4CCCN4C(=N)N)n3)cc2C(F)(F)F)cc1 | SPHK1 | enzyme activity | inhibitor | radiometric | 1 µM | – | 0% |
| O=C1c2c(O)cccc2Cc2cccc(O)c21 | EHMT1 | cell-free assay | – | – | 10 µM | – | 10% |
| N=C(N)N1CCC[C@H]1c1nc(-c2ccc(CCc3ccc(C(F)(F)F)cc3)c(C(F)(F)F)c2)no1 | SPHK1 | enzyme activity | inhibitor | radiometric | 1 µM | – | 12% |
| COC(=O)[C@@H]1Cc2c([nH]c3ccccc23)[C@@H](c2cccnc2)N1 | PDE5A | enzyme activity | inhibitor | FP | 50 µM | – | 41% |
| Cc1cnc(C(=O)NCCNC(=O)Cn2[nH]c(=O)c3ccccc3c2=O)cn1 | PARP1 | enzyme activity | inhibitor | – | 0.5 µM | – | ~50% |
